In ChEMBL document CHEMBL1933000, “Design, synthesis and antitumor activity of 4-aminoquinazoline derivatives targeting VEGFR-2 tyrosine kinase” (Bioorg Med Chem Lett, 2012):
One block for each compound: values may come before it.

What was measured:
HUVEC = experiment: Antiproliferative activity against VEGF-stimulated HUVEC after 48 hrs by sulforhodamine B assay; conditions: Homo sapiens
[1] = Solubility of the compound in water; type: physicochemical; conditions: buffer
[2] = Lipophilicity, log P of the compound; type: physicochemical; conditions: octanol/water
[3] = Dissociation constant, pKa of the compound; type: physicochemical
Mus musculus [4] = experiment: Toxicity in nude BALB/c mouse xenografted with human HepG2 cells assessed as clinically observable signs of toxicity at 100 mg/kg, po qd at 3 doses for 15 days; type: organism-based; set-up: dose 100 mg/kg, route oral; conditions: in vivo, 360 h
Procedure, shortened: (§1)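 BALB/c-nu mice bearing sc flank HepG2 xenografts received oral compound once daily for 15 days, top dose 100 mg/kg, starting five days after implantation. Animals were watched for clinically observable toxicity signs and for body weight loss; n = 8.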

HepG2 [5] = experiment: Antitumor activity against human HepG2 cells xenografted in BALB/c nude mouse assessed as tumor growth inhibition at 20 mg/kg, po qd at 3 doses for 15 days; type: functional; conditions: HepG2, 360 h, read-out: TGI
Procedure, shortened: (§2)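 HepG2 hepatocarcinoma cells (1 × 10⁷) implanted sc in the flank of BALB/c-nu mice. Once-daily oral dosing of compound or vehicle began five days after implantation and ran 15 days at 20, 50 or 100 mg/kg. Tumor growth followed; %TGI; mean and SE, n = 8.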

[6] = target: Cyclin-dependent kinase 1 (Homo sapiens, UniProt P06493); experiment: Inhibition of CDK1
[7] = target: Vascular endothelial growth factor receptor 1 (Homo sapiens, UniProt P17948); experiment: Inhibition of VEGFR1
[8] = target: Vascular endothelial growth factor receptor 3 (Homo sapiens, UniProt P35916); experiment: Inhibition of VEGFR3
[9] = target: Platelet-derived growth factor receptor alpha (Homo sapiens, UniProt P16234); experiment: Inhibition of PDGFRalpha
[10] = Inhibition of AKT
[11] = target: Receptor tyrosine-protein kinase erbB-2 (Homo sapiens, UniProt P04626); experiment: Inhibition of HER2
Angiopoietin-1 receptor = Angiopoietin-1 receptor (Homo sapiens, UniProt Q02763); experiment: Inhibition of Tie2
HepG2 [12] = experiment: Antitumor activity against human HepG2 cells xenografted in BALB/c nude mouse assessed as tumor growth inhibition at 100 mg/kg, po qd at 3 doses for 15 days; type: functional; conditions: HepG2, 360 h, read-out: TGI; procedure, shortened: as §2
HepG2 [13] = experiment: Antitumor activity against human HepG2 cells xenografted in BALB/c nude mouse assessed as tumor growth inhibition at 50 mg/kg, po qd at 3 doses for 15 days; type: functional; conditions: HepG2, 360 h, read-out: TGI; procedure, shortened: as §2
[14] = target: Fibroblast growth factor receptor 1 (Homo sapiens, UniProt P11362); experiment: Inhibition of FGFR1
Mus musculus [15] = experiment: Toxicity in nude BALB/c mouse xenografted with human HepG2 cells assessed as weight loss at 100 mg/kg, po qd at 3 doses for 15 days; type: organism-based; set-up: dose 100 mg/kg, route oral; conditions: in vivo, 360 h; procedure, shortened: as §1
HepG2 [16] = experiment: Antitumor activity against human HepG2 cells xenografted in BALB/c nude mouse assessed as tumor growth inhibition administered as po qd at 3 doses for 15 days; type: functional, organism-based; procedure, shortened: as §2
[17] = target: Vascular endothelial growth factor receptor 2 (Homo sapiens, UniProt P35968); experiment: Inhibition of human GST-tagged VEGFR2 intracellular domain using biotin-aminohexyl-EEEEYFELVAKKKK-NH2 as substrate after 30 mins by HTRF assay

Chain of Receptor tyrosine-protein kinase erbB-2 (P04626 whole entry): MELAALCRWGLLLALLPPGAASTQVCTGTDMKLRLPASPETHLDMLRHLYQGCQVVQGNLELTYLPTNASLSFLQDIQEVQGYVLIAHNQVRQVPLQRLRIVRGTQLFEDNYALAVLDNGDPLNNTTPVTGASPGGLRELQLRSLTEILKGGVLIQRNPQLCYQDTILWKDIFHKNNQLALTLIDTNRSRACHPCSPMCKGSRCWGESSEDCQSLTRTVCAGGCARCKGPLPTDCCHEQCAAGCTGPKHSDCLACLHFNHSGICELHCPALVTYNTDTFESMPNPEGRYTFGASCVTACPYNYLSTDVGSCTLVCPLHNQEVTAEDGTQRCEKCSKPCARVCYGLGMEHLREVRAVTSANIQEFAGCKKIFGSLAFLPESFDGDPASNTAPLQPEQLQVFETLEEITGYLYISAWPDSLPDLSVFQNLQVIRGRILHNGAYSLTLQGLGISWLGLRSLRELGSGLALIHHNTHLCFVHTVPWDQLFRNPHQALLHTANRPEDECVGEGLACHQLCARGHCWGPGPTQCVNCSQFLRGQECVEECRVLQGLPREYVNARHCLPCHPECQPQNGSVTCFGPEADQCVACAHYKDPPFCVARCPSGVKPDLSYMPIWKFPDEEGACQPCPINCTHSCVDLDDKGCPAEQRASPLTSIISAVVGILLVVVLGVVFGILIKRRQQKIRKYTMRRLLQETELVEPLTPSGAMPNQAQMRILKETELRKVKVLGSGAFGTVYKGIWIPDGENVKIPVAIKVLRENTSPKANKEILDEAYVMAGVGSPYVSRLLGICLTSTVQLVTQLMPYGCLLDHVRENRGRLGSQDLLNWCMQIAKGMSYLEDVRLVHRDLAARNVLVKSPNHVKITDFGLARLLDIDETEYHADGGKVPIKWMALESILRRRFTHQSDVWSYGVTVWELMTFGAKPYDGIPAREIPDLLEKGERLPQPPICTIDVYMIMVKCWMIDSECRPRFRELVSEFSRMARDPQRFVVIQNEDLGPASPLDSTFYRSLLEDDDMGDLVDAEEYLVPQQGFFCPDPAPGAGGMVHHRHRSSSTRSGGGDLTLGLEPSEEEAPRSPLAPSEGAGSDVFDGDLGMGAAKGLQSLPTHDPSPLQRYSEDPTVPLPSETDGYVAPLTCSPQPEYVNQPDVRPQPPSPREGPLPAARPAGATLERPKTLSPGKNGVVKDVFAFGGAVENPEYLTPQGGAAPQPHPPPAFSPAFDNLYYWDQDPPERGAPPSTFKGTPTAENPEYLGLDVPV
Chain of Fibroblast growth factor receptor 1 (P11362 whole entry): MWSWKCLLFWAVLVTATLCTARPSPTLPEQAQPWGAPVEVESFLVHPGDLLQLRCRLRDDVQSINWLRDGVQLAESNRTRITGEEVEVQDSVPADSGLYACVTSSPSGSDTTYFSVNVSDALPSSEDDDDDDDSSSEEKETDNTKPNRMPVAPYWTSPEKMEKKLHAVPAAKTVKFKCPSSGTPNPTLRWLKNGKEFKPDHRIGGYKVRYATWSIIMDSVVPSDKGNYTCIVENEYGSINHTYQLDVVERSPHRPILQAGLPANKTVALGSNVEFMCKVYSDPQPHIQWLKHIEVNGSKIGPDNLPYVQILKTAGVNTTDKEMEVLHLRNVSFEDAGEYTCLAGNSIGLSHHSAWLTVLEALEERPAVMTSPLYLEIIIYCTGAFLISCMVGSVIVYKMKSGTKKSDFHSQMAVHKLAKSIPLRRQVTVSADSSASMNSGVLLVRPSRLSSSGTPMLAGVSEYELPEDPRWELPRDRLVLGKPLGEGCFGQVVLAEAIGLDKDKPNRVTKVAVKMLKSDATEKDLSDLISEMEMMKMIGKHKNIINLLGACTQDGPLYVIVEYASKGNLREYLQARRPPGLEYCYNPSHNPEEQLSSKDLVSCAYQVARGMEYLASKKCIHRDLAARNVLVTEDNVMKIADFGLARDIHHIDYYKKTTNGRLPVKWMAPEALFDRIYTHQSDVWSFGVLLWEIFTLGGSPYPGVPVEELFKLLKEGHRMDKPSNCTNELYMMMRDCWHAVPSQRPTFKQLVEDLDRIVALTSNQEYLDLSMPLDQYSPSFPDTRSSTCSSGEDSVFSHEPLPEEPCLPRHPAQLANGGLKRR
Chain of Angiopoietin-1 receptor (Q02763 whole entry): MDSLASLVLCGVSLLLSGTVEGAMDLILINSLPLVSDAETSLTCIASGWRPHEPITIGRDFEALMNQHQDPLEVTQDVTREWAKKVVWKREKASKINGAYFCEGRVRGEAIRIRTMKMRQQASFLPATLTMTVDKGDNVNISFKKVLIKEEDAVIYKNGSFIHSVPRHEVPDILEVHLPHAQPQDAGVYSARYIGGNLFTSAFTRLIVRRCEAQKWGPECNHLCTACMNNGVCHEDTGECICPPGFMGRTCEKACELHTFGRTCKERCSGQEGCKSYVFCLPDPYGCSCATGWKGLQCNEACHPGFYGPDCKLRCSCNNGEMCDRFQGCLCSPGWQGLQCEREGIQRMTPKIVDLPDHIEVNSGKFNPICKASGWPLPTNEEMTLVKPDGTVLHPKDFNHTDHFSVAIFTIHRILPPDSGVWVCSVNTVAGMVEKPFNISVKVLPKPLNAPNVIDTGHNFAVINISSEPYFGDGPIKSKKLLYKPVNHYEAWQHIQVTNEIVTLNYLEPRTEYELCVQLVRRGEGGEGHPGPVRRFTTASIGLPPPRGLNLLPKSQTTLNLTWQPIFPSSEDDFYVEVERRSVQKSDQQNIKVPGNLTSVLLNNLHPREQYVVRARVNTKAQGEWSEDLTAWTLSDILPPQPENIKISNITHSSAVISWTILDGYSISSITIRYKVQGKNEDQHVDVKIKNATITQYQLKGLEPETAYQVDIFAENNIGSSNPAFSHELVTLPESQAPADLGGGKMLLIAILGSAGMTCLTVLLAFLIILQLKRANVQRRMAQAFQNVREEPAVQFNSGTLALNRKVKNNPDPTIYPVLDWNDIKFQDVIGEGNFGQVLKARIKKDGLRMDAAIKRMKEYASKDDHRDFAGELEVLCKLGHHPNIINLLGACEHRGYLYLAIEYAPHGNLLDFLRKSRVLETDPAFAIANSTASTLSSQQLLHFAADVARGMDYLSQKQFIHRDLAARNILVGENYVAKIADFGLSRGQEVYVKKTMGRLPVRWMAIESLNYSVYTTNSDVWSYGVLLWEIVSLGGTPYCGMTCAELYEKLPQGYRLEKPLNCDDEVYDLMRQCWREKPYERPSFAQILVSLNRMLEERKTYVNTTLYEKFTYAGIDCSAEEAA
Chain of Vascular endothelial growth factor receptor 3 (P35916 whole entry): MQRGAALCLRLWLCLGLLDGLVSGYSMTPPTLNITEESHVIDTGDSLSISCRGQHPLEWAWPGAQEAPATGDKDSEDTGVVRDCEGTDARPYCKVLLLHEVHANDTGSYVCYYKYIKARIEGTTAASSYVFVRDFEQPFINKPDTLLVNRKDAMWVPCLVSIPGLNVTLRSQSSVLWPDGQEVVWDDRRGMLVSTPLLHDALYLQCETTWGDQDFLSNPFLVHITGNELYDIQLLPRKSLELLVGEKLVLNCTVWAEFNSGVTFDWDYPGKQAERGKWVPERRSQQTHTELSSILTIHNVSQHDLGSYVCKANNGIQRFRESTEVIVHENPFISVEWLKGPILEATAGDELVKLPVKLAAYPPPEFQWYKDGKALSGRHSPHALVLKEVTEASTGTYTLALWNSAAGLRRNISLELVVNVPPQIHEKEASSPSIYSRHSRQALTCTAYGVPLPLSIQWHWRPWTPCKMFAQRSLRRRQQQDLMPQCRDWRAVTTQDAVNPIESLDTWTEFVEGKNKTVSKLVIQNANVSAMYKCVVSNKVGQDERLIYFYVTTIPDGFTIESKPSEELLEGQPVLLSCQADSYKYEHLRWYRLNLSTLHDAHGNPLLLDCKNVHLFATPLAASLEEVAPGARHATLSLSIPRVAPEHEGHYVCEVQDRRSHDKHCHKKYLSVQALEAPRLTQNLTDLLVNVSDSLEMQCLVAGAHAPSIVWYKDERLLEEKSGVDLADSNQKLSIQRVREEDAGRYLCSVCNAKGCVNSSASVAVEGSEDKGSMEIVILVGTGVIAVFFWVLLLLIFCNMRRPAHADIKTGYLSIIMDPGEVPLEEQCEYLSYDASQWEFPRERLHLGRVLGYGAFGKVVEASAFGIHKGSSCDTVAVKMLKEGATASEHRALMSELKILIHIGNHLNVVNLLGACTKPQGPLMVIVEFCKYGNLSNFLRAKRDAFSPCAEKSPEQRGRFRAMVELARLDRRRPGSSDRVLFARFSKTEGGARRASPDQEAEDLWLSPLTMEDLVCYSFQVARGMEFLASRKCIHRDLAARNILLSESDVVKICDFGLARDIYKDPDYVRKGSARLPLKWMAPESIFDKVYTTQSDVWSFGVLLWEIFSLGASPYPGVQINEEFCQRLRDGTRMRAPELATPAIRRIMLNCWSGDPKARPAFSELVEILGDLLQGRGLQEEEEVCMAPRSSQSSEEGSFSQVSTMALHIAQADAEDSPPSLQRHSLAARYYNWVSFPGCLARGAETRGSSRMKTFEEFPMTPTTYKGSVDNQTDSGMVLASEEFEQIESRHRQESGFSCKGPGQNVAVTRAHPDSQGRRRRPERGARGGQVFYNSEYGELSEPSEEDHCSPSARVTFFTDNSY
Chain of Cyclin-dependent kinase 1 (P06493 whole entry): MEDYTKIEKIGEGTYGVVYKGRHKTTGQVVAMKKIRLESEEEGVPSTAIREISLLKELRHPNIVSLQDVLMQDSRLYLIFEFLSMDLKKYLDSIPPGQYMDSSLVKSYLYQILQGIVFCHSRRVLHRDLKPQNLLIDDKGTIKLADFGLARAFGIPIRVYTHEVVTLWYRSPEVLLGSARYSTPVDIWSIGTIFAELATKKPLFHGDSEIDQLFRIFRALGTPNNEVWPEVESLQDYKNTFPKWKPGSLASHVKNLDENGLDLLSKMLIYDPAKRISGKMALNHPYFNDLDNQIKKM

SMILES: COc1cc2c(Nc3ccc(NC(=O)Nc4cccc(F)c4)c(F)c3)ncnc2cc1OCC1CCN(C)CC1
IC50 (HUVEC): 185 nM

solubility [1]: soluble
SMILES: COc1cc2c(Nc3ccc(Br)cc3F)ncnc2cc1OCC1CCN(C)CC1 [VANDETANIB]
IC50 (HUVEC): 187 nM

SMILES: CCNC(=O)Nc1ccc(Nc2ncnc3cc(OCC4CCN(C)CC4)ccc23)cc1
IC50 (HUVEC): 587 nM

logP [2]: 5
SMILES: CNC(=O)c1cc(Oc2ccc(NC(=O)Nc3ccc(Cl)c(C(F)(F)F)c3)cc2)ccn1 [SORAFENIB]

SMILES: CN1CCC(COc2ccc3c(Nc4ccc(NC(=O)Nc5cccc(F)c5)c(Cl)c4)ncnc3c2)CC1
IC50 (HUVEC): 132 nM

SMILES: CN1CCC(COc2ccc3c(Nc4ccc(NC(=O)NC5CC5)cc4)ncnc3c2)CC1
IC50 (HUVEC): 324 nM

pKa [3]: 8.1
SMILES: CN1CCCCC1

SMILES: CN1CCC(COc2ccc3c(Nc4ccc(CC(=O)Nc5ccc(F)c(F)c5)cc4)ncnc3c2)CC1
IC50 (HUVEC): 308 nM

SMILES: CN1CCC(COc2ccc3c(Nc4ccc(NC(=O)Nc5cccc(F)c5)c(F)c4)ncnc3c2)CC1
IC50 (HUVEC): 67 nM

IC50 [6]: 10000 nM | IC50 [7]: 1920 nM | IC50 [8]: 9.6 nM | IC50 [9]: 1360 nM | IC50 [10]: 8710 nM | IC50 [11]: > 10000 nM | IC50 (Angiopoietin-1 receptor): > 10000 nM | IC50 [14]: > 10000 nM | IC50 [17]: 5.5 nM
SMILES: CN1CCC(COc2ccc3c(Nc4ccc(NC(=O)Nc5cccc(F)c5)cc4)ncnc3c2)CC1
IC50 (HUVEC): 52 nM | Activity (Mus musculus [4]): Non-toxic | inhibition in vivo at 20 mg/kg (HepG2 [5]): 25.6% | inhibition in vivo at 100 mg/kg (HepG2 [12]): 83.6% | inhibition in vivo at 50 mg/kg (HepG2 [13]): 61.4% | Activity (Mus musculus [15]): Non-toxic | TGI (HepG2 [16]): Dose-dependent effect

SMILES: Cc1ccc(NC(=O)Nc2ccc(Nc3ncnc4cc(OCC5CCN(C)CC5)ccc34)cc2)cc1Br
IC50 (HUVEC): 196 nM

SMILES: CN1CCC(COc2ccc3c(Nc4ccc(NC(=O)Nc5ccc(Br)cc5F)cc4)ncnc3c2)CC1
IC50 (HUVEC): 233 nM

SMILES: COc1cc2c(Nc3ccc(NC(=O)Nc4cccc(F)c4)cc3)ncnc2cc1OCC1CCN(C)CC1
IC50 (HUVEC): 179 nM

SMILES: CN1CCC(COc2ccc3c(Nc4ccc(CC(=O)Nc5ccc(Cl)c(C(F)(F)F)c5)cc4)ncnc3c2)CC1
IC50 (HUVEC): 258 nM

SMILES: CN1CCC(COc2ccc3c(Nc4ccc(NC(=O)Nc5ccc(Cl)c(C(F)(F)F)c5)cc4)ncnc3c2)CC1
IC50 (HUVEC): 92 nM

SMILES: CN1CCC(COc2ccc3c(Nc4ccc(NC(=O)Nc5ccc(F)c(F)c5)cc4)ncnc3c2)CC1
IC50 (HUVEC): 89 nM

SMILES: CN1CCC(COc2ccc3c(Nc4ccc(CC(=O)Nc5cccc(F)c5)cc4)ncnc3c2)CC1
IC50 (HUVEC): 237 nM
